Urinary bactericidal titer, MIC and Time data for 2 molecules are collected here from ChEMBL document CHEMBL1649151, “Urinary bactericidal activity of Doripenem versus that of levofloxacin in patients with complicated urinary tract infections or pyelonephritis” (Antimicrob Agents Chemother, 2009).

Values after ≈ are worked out from the molar mass of the structure shown.

Assay [1] relates to Escherichia coli. As to the kind of experiment: Antimicrobial activity against Escherichia coli 2062717 B-P isolated from patient with pyelonephritis assessed as >3-log reduction in urinary bacterial titer after 8 hrs. In kind it is functional, Urine.
For assay [2], the system named is Escherichia coli. Briefly: Antimicrobial activity against Escherichia coli 1949826 B-L isolated from patient with pyelonephritis assessed as >3-log reduction in urinary bacterial titer after 4 hrs. In kind it is functional, Urine. In a few lines: (§1)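 Patient urine was collected on day 3 of i.v. therapy (steady state) over 4-h intervals after infusion start, stored at –80°C, and sterile filtered. It was twofold serially diluted (1:0 to 1:131,072) in the patient's own pre-dose drug-free urine, inoculated to 1.0 x 10^6–9.5 x 10^6 CFU/ml, and incubated for 18 h at 37°C. Subcultures were grown on blood agar for 24 h. The UBT is the reciprocal of the highest dilution giving >99.9% kill.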

Assay [3] relates to Escherichia coli. Briefly: Antimicrobial activity against Escherichia coli 2062717 B-P isolated from patient with pyelonephritis assessed as >3-log reduction in urinary bacterial titer after 12 hrs. In kind it is functional, Urine. A digest of the protocol:
as §1

Assay [4] deals with Enterococcus faecalis. Briefly: Antimicrobial activity against Enterococcus faecalis 2215770 B-T isolated from patient with pyelonephritis by Etest. In kind it is functional.
In assay [5] the test system is Enterococcus faecalis. As to the kind of experiment: Antimicrobial activity against Enterococcus faecalis 2215770 B-T isolated from patient with pyelonephritis assessed as >3-log reduction in urinary bacterial titer after 4 hrs. In kind it is functional, Urine. A digest of the protocol: (§2)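 Urine was collected before dosing and on day 3 of i.v. therapy (steady state), in 4-h intervals from infusion start (0–4 to 20–24 h), stored at −80°C and sterile filtered. It was serially diluted twofold (1:0 to 1:131,072) in the patient's drug-free pre-dose urine. Microdilution used an inoculum of 1.0 x 10^6–9.5 x 10^6 CFU/ml, incubated 18 h at 37°C, then subcultured 24 h on blood agar. The endpoint was >99.9% kill, reported as reciprocal titer.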

For assay [6], the system named is Escherichia coli. Briefly: Antimicrobial activity against Escherichia coli 1780063 B-A isolated from patient with pyelonephritis assessed as >3-log reduction in urinary bacterial titer after 4 hrs. In kind it is functional, Urine. A digest of the protocol: as §2
The test system of assay [7] is Escherichia coli. Briefly: Antimicrobial activity against Escherichia coli 1821385 B-C isolated from patient with pyelonephritis assessed as >3-log reduction in urinary bacterial titer after 8 hrs. In kind it is functional, Urine. In a few lines: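 Urine was collected on day 3 of i.v. therapy (steady state) over 4-h intervals from infusion start (0–4 to 20–24 h), stored at –80°C and sterile filtered. It was serially diluted twofold (1:0 up to 1:131,072) in the patient's own pre-dose drug-free urine. Microdilution used a final inoculum of 1.0 x 10^6 to 9.5 x 10^6 CFU/ml, incubated 18 h at 37°C in air. 10 µl was subcultured onto 5% blood Columbia agar for 24 h at 37°C. The bactericidal endpoint was >99.9% (>3-log) kill, reported as a reciprocal titer.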

Assay [8] relates to Staphylococcus haemolyticus. As to the kind of experiment: Antimicrobial activity against Staphylococcus haemolyticus 1949819 B-M isolated from patient with pyelonephritis assessed as >3-log reduction in urinary bacterial titer after 20 hrs. In kind it is functional, Urine.
In assay [9] the test system is Staphylococcus haemolyticus. As to the kind of experiment: Antimicrobial activity against Staphylococcus haemolyticus 1949819 B-M isolated from patient with pyelonephritis assessed as >3-log reduction in urinary bacterial titer after 4 hrs. In kind it is functional, Urine.
The test system of assay [10] is Staphylococcus aureus. As to the kind of experiment: Antimicrobial activity against Staphylococcus aureus 1889640 A-Z isolated from patient with pyelonephritis assessed as >3-log reduction in urinary bacterial titer after 16 hrs. In kind it is functional, Urine.
Assay [11] deals with Staphylococcus aureus. As to the kind of experiment: Antimicrobial activity against Staphylococcus aureus 1889640 A-Z isolated from patient with pyelonephritis assessed as >3-log reduction in urinary bacterial titer after 24 hrs. In kind it is functional, Urine.
Assay [12] has as its system Staphylococcus aureus. As to the kind of experiment: Antimicrobial activity against Staphylococcus aureus 1889640 A-Z isolated from patient with pyelonephritis assessed as >3-log reduction in urinary bacterial titer after 12 hrs. In kind it is functional, Urine.
In assay [13] the test system is Enterococcus faecalis. Briefly: Antimicrobial activity against Enterococcus faecalis 2297262-10 B-V isolated from patient with pyelonephritis assessed as >3-log reduction in urinary bacterial titer after 20 hrs. In kind it is functional, Urine. A digest of the protocol: as §2
In assay [14] the test system is Staphylococcus epidermidis. As to the kind of experiment: Antimicrobial activity against Staphylococcus epidermidis 2297262-9 B-V isolated from patient with pyelonephritis assessed as >3-log reduction in urinary bacterial titer after 24 hrs. In kind it is functional, Urine.
For assay [15], the system named is Escherichia coli. Briefly: Antimicrobial activity against Escherichia coli 1655646 A-Y isolated from patient with pyelonephritis assessed as >3-log reduction in urinary bacterial titer after 8 hrs. In kind it is functional, Urine. A digest of the protocol: as §2
For the next assay, the system named is Serratia marcescens. Briefly: Antimicrobial activity against Serratia marcescens 2297260 B-U isolated from patient with pyelonephritis assessed as >3-log reduction in urinary bacterial titer after 24 hrs. In kind it is functional, Urine.
Assay [16] relates to Staphylococcus aureus. As to the kind of experiment: Antimicrobial activity against Staphylococcus aureus 2215767-9 B-S isolated from patient with pyelonephritis assessed as >3-log reduction in urinary bacterial titer after 8 hrs. In kind it is functional, Urine.

As a reminder, the MIC is the smallest concentration in the dilution series that meets the test's criterion for growth inhibition. Low values mean a more susceptible organism, high ones a less susceptible organism.

Turning to `C[C@@H](O)[C@H]1C(=O)N2C(C(=O)O)=C(S[C@@H]3CN[C@H](CNS(N)(=O)=O)C3)[C@H](C)[C@H]12` [DORIPENEM], the urinary bactericidal titer in the assay with Escherichia coli [1] came to 1024 reciprocal titer; in the assay with Escherichia coli [2], 128 reciprocal titer; in the assay with Escherichia coli [3], 1024 reciprocal titer; with Enterococcus faecalis [5] it was 2048 reciprocal titer; in the assay on Escherichia coli [6], 4096 reciprocal titer; with Escherichia coli [7], 256 reciprocal titer. Also, the urinary bactericidal titer was 2048 reciprocal titer in [8] and 512 reciprocal titer in assay [9]. Further, in the assay on Enterococcus faecalis [4], the MIC came to 0.25 µg/mL (≈ 0.595 µM).
Regarding `C[C@H]1COc2c(N3CCN(C)CC3)c(F)cc3c(=O)c(C(=O)O)cn1c23.C[C@H]1COc2c(N3CCN(C)CC3)c(F)cc3c(=O)c(C(=O)O)cn1c23.O` [LEVOFLOXACIN], the urinary bactericidal titer in the assay on Staphylococcus aureus [10] worked out at 128 reciprocal titer; with Staphylococcus aureus [11], 64 reciprocal titer; in the assay with Staphylococcus aureus [12], 128 reciprocal titer; in [14], 2 reciprocal titer; with Escherichia coli [15], 2048 reciprocal titer; in the assay with Serratia marcescens, 32 reciprocal titer. Also, the urinary bactericidal titer with Staphylococcus aureus [16] turned out to be 0 reciprocal titer. Further, in the assay with Enterococcus faecalis [13], the Time came out at 0 h.
